CHOP UPR activ = activators of apoptotic CHOP UPR arm, primary screen, cell-based, CHO-CHOP luciferase reporter, luminescence, uHTS; UPR activation; percent of tunicamycin response over DMSO baseline; activation, % at 10 µM; 330,000 tested, 0.34% active;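 active means at 10 µM dose, activation of 40% or more, normalized to positive control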;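 further: 100% = tunicamycin at 10 µg/mL and 0% = DMSO alone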
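Assay system: CHO cells with stable CHOP pathway luciferase reporter; Buffer or medium: F12 plus 10% serum; Times: 16-18 h cell attachment, then 6 h compound exposure, 37 °C; Signal: luciferase luminescence; Read-out basis: percent activation relative to tunicamycin control; Control set: tunicamycin high control, DMSO low control.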
MPTP inh = mitochondrial permeability transition pore inhibitors, primary screen, biochemical, isolated mouse mitochondria, absorbance; Ca2+ swelling absorbance, 30 min; inhibition, % at 10 µM; AID 602449, 2012; 360,000 tested, 1.4% active;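 active means inhibition of 50% or more, scaled per plate between neutral and stimulator controls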;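 further: 0% = DMSO wells given calcium and 100% = 1 mM EGTA wells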
XBP1 UPR activ = activators of adaptive XBP1 UPR arm, primary screen, cell-based, CHO-XBP1 luciferase reporter, luminescence, uHTS | activation, % at 20 µM | 330,000 tested, 0.33% active | AID 463104, 2010 | IRE1-XBP1 UPR activation; percent of tunicamycin response, DMSO as zero;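 active means versus positive control, 20 µM dose yields 30% or more activation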;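 further: 100% = tunicamycin at 10 µg/mL and 0% = DMSO only wells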
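incubation = overnight seeding at 37 °C, 6 h compound treatment at 37 °C | assay system = CHO-XBP1 cells stably carrying IRE1-XBP1-driven luciferase reporter | input = 1000 cells per well | detection = luciferase luminescence | dosing = single point, 20 µM final compound, 1% DMSO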
aDG glyco up = activators of alpha-DG glycosylation, primary screen, uHTS, Pro5-aDG cells, AlphaScreen; alpha-DG glycosylation AlphaScreen (IIH6); 0% Pro5, 100% B10-LARGE cell signal; activation, % at 10 µM; 360,000 tested, 0.22% active; AID 624168, 2012;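 active means activation of at least 8% versus controls, or a plate z-score of at least 8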;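 further: Pro5 are CHO cells carrying HIG-tagged alpha-DG that lacks glycosylation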
NR3A LBD binder = binders of NR3A ligand-binding domain, primary screen, biophysical, differential scanning fluorimetry, uHTS. Glutamate receptor ionotropic, NMDA 3A (GRIN3A) ligand-binding domain. NR3A LBD differential scanning fluorimetry, Tm shift; 0% = protein alone, 100% = glycine-bound protein. Tm shift relative to glycine control, % at 25 µM. 340,000 tested, 2.5% active. AID 1259313, 2017;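 active means melting temperature shift of at least 10% of the positive control shift, at one fixed dose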
CHOP inhibitor = inhibitors of CHOP promoter induction, primary screen, cell-based, unfolded protein response, luciferase reporter | inhibition, % at 10 µM | 220,000 tested, 3.8% active | CHO-K1 CHOP-promoter luciferase, tunicamycin-induced, 15-18 h | AID 2732, 2010;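 active means compounds that reduced the stress-induced luciferase reporter signal by more than about 70% of percent inhibition, limit read from the data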;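 further: 0% = tunicamycin plus vehicle and 100% = wells without tunicamycin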
* marks the source's active call; other numbers are inactive results; nt = no result given. Hits are enriched below; roughly 5.6% of the tested compounds scored in any of these assays.

SMILES | CHOP UPR activ | MPTP inh | XBP1 UPR activ | aDG glyco up | NR3A LBD binder | CHOP inhibitor
O=C(Nc1ccc2ccccc2c1)c1cccc2ccccc12 | nt | 2 | nt | 0 | -7 | nt
Cc1nn(-c2ccc(Cl)cc2)c(Cl)c1/C=N/NC(=O)c1ccc(NS(=O)(=O)c2cccs2)cc1 | 3 | 3 | 12 | 0 | 14* | nt
COc1ccc(-c2nc(N)ncc2Oc2ccccc2Br)c(O)c1 | -1 | 3 | 0 | 0 | -3 | 88*
O=C(O)c1ccccc1NC(=O)C(Cc1ccccc1)N1C(=O)c2ccccc2C1=O (stereo not given) | 0 | 0 | -4 | 0 | -29 | nt
O=c1c2ccccc2n(Cc2cccc(F)c2)c(=O)n1C1CCCC1 | -3 | 2 | -1 | 0 | -11 | 82*
CCOc1ccc(S(=O)(=O)NCCN2CCOCC2)c2ccccc12 | 0 | 2 | 2 | 0 | 1 | 8
COc1ccc2nc(Nc3nc(C)c(C(C)=O)s3)sc2c1 | 8 | 9 | 8 | 0 | 11* | -54
Cc1ccc(C)c(Cn2c(C(=O)OC(C)C)cc3c2ccn3C)c1 | 1 | 2 | 1 | 0 | -2 | 73*
CCCCC1=CC2=CC(=O)C(C)(OC(=O)CC)C(=O)C2=CN1CCOC (stereo not given) | 0 | 1 | -2 | 0 | 61* | -9
O=C(Nc1ccc2ccccc2c1)c1cccc(F)c1 | 5 | 2 | -4 | 0 | 20* | -6
Cc1cc([N+](=O)[O-])nn1CCCC(=O)N1CCN(c2ccccc2)CC1 | -2 | 1 | -2 | 1 | -1 | -7
O=C(O)CC(NC(=O)c1ccccc1NC(=O)c1ccccc1)C(=O)O (stereo not given) | -2 | -3 | -1 | 0 | 28* | 22
Oc1c(Br)cc(Br)cc1/C=N/c1nc2c(s1)CCCC2 | -3 | 2 | 0 | 0 | -4 | 86*
O=C(CNC(=O)c1ccc(Br)o1)Nc1ccc(F)c(S(=O)(=O)N2CCOCC2)c1 | 1 | 0 | -3 | 0 | 5 | nt
CC(=O)Nc1ccc(S(=O)(=O)NCC(=O)OCC(=O)N2CC(C)OC(C)C2)cc1 (stereo not given) | 2 | -3 | -4 | 0 | 0 | nt
O=c1cc(CN2CCOCC2)c2ccc(O)c(O)c2o1 | 1 | 0 | 3 | 0 | 2 | nt
COc1cc2c(cc1NC(=O)Nc1ccc(C)cc1)oc1ccccc12 | 2 | 25 | -1 | 0 | 29* | 59
O=C1/C(=C/c2ccncc2)SC(=S)N1Cc1ccccc1 | 1 | 44 | -4 | 0 | 21* | 0
COC(=O)/C=C1\C(=O)N(c2nc3ccc(OC)cc3s2)C(=S)N1c1ccc(F)cc1 | 73* | nt | 14 | nt | nt | 43
CC(=O)N(c1ccc2oc(=O)sc2c1)S(=O)(=O)c1ccccc1 | -4 | -3 | -2 | 0 | 4 | 0
CCCCOc1ccc(/C=C/C(=O)OCC(=O)NC2CCS(=O)(=O)C2)cc1OCC (stereo not given) | 0 | 0 | -1 | 0 | -2 | nt
COc1cc(/C=N/Nc2nc3ccccc3[nH]2)cc(OC)c1O | -2 | 0 | -2 | 1 | -2 | 3
CC1(C(=O)Nc2ccc3c(c2)OCCO3)CN(S(C)(=O)=O)CC(=O)N1CCc1ccc(O)cc1 (stereo not given) | nt | 0 | nt | 0 | nt | nt
CCCn1nnnc1SCC(=O)c1ccc2c(c1)OCCO2 | 2 | 2 | -3 | 0 | -12 | 85*
CC(=O)Nc1ccc(-c2cc(-c3ccccc3)nc(-c3ccccc3)n2)cc1 | 0 | 2 | 10 | 0 | 36* | 31
O=C(COc1ccc(F)cc1)Nc1nc2c(s1)CCCC2 | 5 | 2 | 1 | 0 | 14* | nt
COc1ccc2oc(C(=O)N(C)CCOc3ccccc3)c(C)c2c1 | 4 | 0 | 0 | 0 | 2 | nt

Screening data deposited in PubChem BioAssay by several laboratories.
